SUMO1-SIM PPI = SUMO1-SIM interaction modulation; AID 602429; SUMO1 binding to a labelled peptide, TR-FRET, 1 h; inhibition, % at 20 µM; 0.33% of 360,000 active; P63165; in the data active = inhibition above about 37%
Target sequence (P63165 whole entry, looked up): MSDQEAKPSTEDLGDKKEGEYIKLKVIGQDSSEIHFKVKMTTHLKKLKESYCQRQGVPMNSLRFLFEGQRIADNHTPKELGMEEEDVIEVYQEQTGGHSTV
Scp1 inh = blocks human Scp-1 phosphatase activity | Q9GZU7 | Recombinant Scp1, phosphopeptide, malachite green phosphate absorbance | inhibition, % at 20 µM | 0.88% of 340,000 active | AID 493091;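 active = inhibition above about 50% at 20 µM, limit read from the data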
Target sequence (Q9GZU7 76-261 limits assumed): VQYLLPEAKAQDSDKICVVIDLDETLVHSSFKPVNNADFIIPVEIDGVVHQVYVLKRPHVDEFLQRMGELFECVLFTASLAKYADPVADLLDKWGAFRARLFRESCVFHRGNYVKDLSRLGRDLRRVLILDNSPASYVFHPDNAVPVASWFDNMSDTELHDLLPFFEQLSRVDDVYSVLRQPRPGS
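Material – SCP-1 phosphatase catalytic domain, residues 76-261 · Buffer or medium – Acidic Tris acetate buffer with magnesium and detergent · Also added – Phospho 17-mer peptide substrate · Compound – single 20 µM dose, 1% DMSO · Times – 45 min room-temperature reaction, 5 min colour, 30 min stabiliser · Technique – Phosphate-binding colour reagent, absorbance read at 630 nm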
FAS TE block = inhibitors of human fatty acid synthase thioesterase domain; recombinant FAS-TE, OMFH fluorogenic substrate, fluorescence endpoint; inhibition, % at 15 µM; P49327; 0.67% of 360,000 active;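 active = compounds whose normalised, plate-corrected inhibition of enzyme fluorescence in the single-dose primary screen is 50% or more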
STEP block = inhibitors of human striatal-enriched phosphatase STEP | inhibition, % at 20 µM | AID 588621 | P54829 | recombinant STEP, OMFP fluorogenic substrate, fluorescence | 0.25% of 360,000 active;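 active = inhibition at 20 µM, scaled per plate between control wells, above about 37%, limit read from the data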
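medium = Bis-Tris buffer pH 6.0, 2.5 mM DTT, 0.005% Tween 20 | test system = STEP (striatal-enriched tyrosine phosphatase) enzyme, cell-free | measure = normalized % inhibition | compound dosing = 20 µM, 1% DMSO | also added = 25 µM OMFP | schedule = reaction 20 min, ambient temperature | measured by = fluorescence read at 480 nm ex / 540 nm em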
LMPTP block = blocks human LMPTP phosphatase. AID 651560. 0.22% of 360,000 active. recombinant LMPTP-A, OMFP fluorogenic substrate, fluorescence intensity. inhibition, % at 20 µM;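 active = compounds that cut the enzyme signal by at least half of the control window in the single-dose screen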
Target sequence (P24666 whole entry, looked up): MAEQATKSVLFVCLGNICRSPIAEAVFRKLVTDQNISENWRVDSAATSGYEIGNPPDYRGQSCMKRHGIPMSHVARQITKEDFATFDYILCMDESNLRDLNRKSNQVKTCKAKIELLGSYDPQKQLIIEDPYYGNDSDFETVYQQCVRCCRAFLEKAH
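Test system: LMPTP-A, protein tyrosine phosphatase of low molecular weight; Input: 0.625 nM enzyme; Incubation: 50 min dark incubation at room temperature; Signal: endpoint fluorescence intensity from OMFP dephosphorylation; Read-out basis: % inhibition versus control wells.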
STEP conf = STEP (human) phosphatase inhibition, single concentration confirmation; shares compounds with STEP block; recombinant STEP, OMFP fluorogenic substrate, fluorescence; inhibition, % at 20 µM; 32% of 520 active; call rule not given here
Large screens that a line does not name were inactive (follow-up assays come after a bar, where shown). Compounds with a hit are over-represented: about 1.9% of the library has one in this group of screens.

C#CCNC(=O)C[C@@H]1C[C@@]2(C(=O)OCC)CCCC=C2N(CCCCCCCC)C1=O	none (no result: Scp1 inh, STEP block)
CCC(=O)N1Cc2cc(C(=O)Nc3nccs3)nc(-c3cccc(-c4ccccc4OC)c3)c2[C@@H]1CCO	none (no result: Scp1 inh, STEP block)
CCOC(=O)N1CCC(N(CCN(C)C)C(=S)Nc2ccc(Oc3ccccc3)cc2)CC1	STEP block 91.6 | STEP conf 61.3
O=C(Nc1ccc2oc(-c3ccncc3)nc2c1)c1ccc2c(c1)OCO2	SUMO1-SIM PPI 43.6, STEP block 74.1, LMPTP block 66.9 | STEP conf inactive
O=C(Cn1c2ccccc2c(=O)c2ccccc21)N/N=C/c1cc([N+](=O)[O-])ccc1N1CCCCCC1	Scp1 inh 86.6, STEP block 89.3, LMPTP block 65.7 | STEP conf inactive
COc1ccc(-c2csc(-n3ncc(-c4ccccn4)c3N)n2)cc1	none
CC1=C(O)C(=O)C(C2=C(O)C(=O)C(C)=C(O)C2=O)=C(O)C1=O	STEP block 65.1 | STEP conf 21.2
O=C(NCc1ccco1)C1CCN(C(=O)c2ccc(Cl)cc2Cl)CC1	STEP block 56.1 | STEP conf inactive
COc1ccc(NC(=S)N2CCC(N(C)CC3CCCO3)CC2)cc1Cl (configuration not stated)	STEP block 49.8 | STEP conf 42.2
CC(C)(C)NC(=O)C(CCc1ccccc1)n1c(=O)c(-c2cc3ccccc3[nH]2)nc2ccccc21 (configuration not stated)	none (no result: Scp1 inh, FAS TE block, STEP block)
COc1cc2c(cc1OC)C(C(=O)O)C(c1ccc(C)o1)N(C)C2=O (configuration not stated)	STEP block 56.2 | STEP conf inactive
Clc1ccc(-c2cn(-c3nc4ccccc4s3)nn2)cc1	none (no result: Scp1 inh, STEP block)
CCOC(=O)N1CCC(N(CCN(C)C)C(=S)Nc2ccccc2OCC)CC1	STEP block 45.4 | STEP conf inactive
S=C(NCCN1CCOCC1)C(=S)NCCN1CCOCC1	STEP block 41.5 | STEP conf inactive
COc1ccc(C(=O)CCc2ccccc2)c(O)c1	none
FC(F)(F)Oc1ccc(NC(=S)NCCCN2CCOCC2)cc1	STEP block 41.2 | STEP conf inactive
CCCCNC(=O)c1ccc2nc(CC)c(N(CC)CCOC)n2c1	none (no result: Scp1 inh)
Cc1ccc2c3c(cccc13)-c1ccccc1C2=O	none
CC(C)[C@H](NC(=O)N1CC(=O)Nc2ccccc21)C(=O)Nc1nccs1	STEP block 92.0 | STEP conf inactive
Cn1c(CSc2ncccn2)nnc1SCC(=O)N1CCCc2ccccc21	STEP block 52.6 | STEP conf inactive
S=c1[nH]nc(-c2cccnc2)n1/N=C/c1ccccc1	STEP block 49.3 | STEP conf inactive
CCOC(=O)c1ccccc1N/C=C1\CCCCC1=O	STEP block 57.6 | STEP conf inactive
Cc1ccc(S(=O)(=O)Nc2cc(C)c(O)cc2C)cc1	none
COc1ccc2c(c1)[C@H]1[C@H](CO2)[C@H](c2ccccc2)[C@]2(C)C(=O)Nc3ccc(F)cc3C(=O)N12	none
CC(=O)c1sc(NC(=O)c2ccc(F)c(F)c2)nc1C	STEP block 57.7 | STEP conf inactive
CC(C)C[C@H]1CN(CCCC[C@H]2CNC(=O)C(=O)N2CC2CCCCC2)C(=O)C(=O)N1Cc1ccccc1	none (no result: Scp1 inh, STEP block)
CCOc1cc(NC(=O)C2CC2)c(OCC)cc1NC(=O)CCn1nnc2ccccc21	STEP block 62.8 | STEP conf inactive
COc1ccc(-c2ccc(NC(=O)c3ccc(Br)o3)cc2)nn1	STEP block 42.3, LMPTP block 53.8 | STEP conf 33.4
CC(=O)Nc1ccc(C(=O)CN2CCN(c3ccccc3)CC2)cc1	SUMO1-SIM PPI 69.8, STEP block 47.4 | STEP conf inactive
C#CCOCCOCCOCCNc1nc(N2CCN(C(=O)CCCCCCCCCCNC(=O)[C@@H](CCSC)n3cc(CCO)nn3)CC2)nc(N2CCN(C(=O)CCCCCCCCCCNC(=O)[C@H]([C@@H](C)CC)n3cc(CCCCCN)nn3)CC2)n1	none (no result: SUMO1-SIM PPI, FAS TE block, STEP block, LMPTP block)
COc1ccc(C2CC(=O)c3cc(OC)c(OC)cc32)cc1OC (configuration not stated)	none
O=C(CCC(=O)NNC(=O)c1ccc([N+](=O)[O-])cc1)NCc1ccccc1	none
O=C(NCCN1C(=O)S/C(=C\c2cccnc2)C1=O)c1cc(S(=O)(=O)N2CCOCC2)ccc1F	none
O=C(O)CCCCCn1c(SCc2cc(=O)n3cc(Cl)ccc3n2)nc2ccsc2c1=O	STEP block 64.6 | STEP conf inactive
O=[N+]([O-])c1cc(-c2ccc(/C=N/n3cnnc3)o2)ccc1Cl	none
O=C(NCc1c(Cl)cccc1Cl)c1[nH]c(C(F)(F)F)nc1-c1ccccc1	none (no result: Scp1 inh)
Cc1ccc(S(=O)(=O)N2[C@@H](c3ccc(C(C)(C)C)cc3)C(C(=O)O)=CC[C@H]2c2cccc(Cl)c2)cc1	none
O=C(Nc1ccn(CCCNCc2ccc3c(c2)OCO3)c(=O)n1)OCc1ccccc1	none
S=c1[nH]nc(-c2cccnc2)n1/N=C/C=C/c1ccccc1	none
COc1cccc(-c2cc(C(=O)Nc3nc4ccccc4s3)c3ccccc3n2)c1	STEP block 71.3 | STEP conf 41.4
Clc1ccc(Cl)c(-c2nc(-c3ccncc3)no2)c1	STEP block 44.0 | STEP conf 11.8
CCOC(=O)CC1(CCc2ccccc2)Oc2ccccc2O1	none (no result: Scp1 inh, FAS TE block, STEP block)
Nc1nonc1-c1nc2ccccc2n1CC(=O)O	none
CCCCN(CC)Cc1ccc(CNC(=S)Nc2c(C)cc(C)cc2C)o1	STEP block 84.8 | STEP conf 45.2
Cc1ccc(C(=O)Nc2ccccc2N2CCCC2)cc1	none
Cc1ccc(C(=O)NC(C)C2CC3CCC2C3)c(C)c1 (configuration not stated)	none
Cc1ccc(S(=O)(=O)NCC(=O)N2CCN(c3ccc(F)cc3)CC2)cc1	STEP block 40.5 | STEP conf inactive
N#CNc1nc(O)cc(=O)[nH]1	STEP block 97.8, LMPTP block 86.7 | STEP conf 63.4
C[C@@H]1CN([C@H](C)CO)C(=O)CCCn2cc(nn2)CO[C@H]1CN(C)C(=O)c1ccccc1	none (no result: Scp1 inh)
O=C(Nc1nc2nccc(-c3ccccc3)n2n1)c1ccc(F)cc1	STEP block 51.6 | STEP conf inactive
CCN(CC)c1ccc(Nc2nc(N3CCOCC3)c3ccccc3n2)cc1	none
Cc1ccccc1-n1nc(CSc2nc3ccccc3[nH]2)c(-c2ccccc2)c1N	STEP block 58.2 | STEP conf inactive
COc1cccc(CNC(=O)[C@@H]2CCCN2C(=O)[C@H]2CCCCN2S(=O)(=O)c2ccc(OC)c(C)c2)c1	none (no result: Scp1 inh, STEP block)
COCc1c(C(=O)OCC(=O)NCCc2ccc(S(N)(=O)=O)cc2)oc2ccccc12	none
COc1ccccc1-c1csc(-n2ncc(C#N)c2N)n1	SUMO1-SIM PPI 95.3, STEP block 60.7 (no result: Scp1 inh) | STEP conf inactive
c1ccc(OCc2nnc3n2N=C(c2ccccc2)CS3)cc1	STEP block 70.3 | STEP conf inactive
CCOc1ccc2nc(Nc3nc(CSc4nnnn4-c4ccccc4)cc(=O)[nH]3)nc(C)c2c1	none
O=C(Nc1ccc2oc(-c3ccncc3)nc2c1)c1ccc(Br)o1	STEP block 66.7 | STEP conf inactive

Compound activity (PubChem BioAssay)
